# Results from article PMC5196489 (International Journal for Parasitology: Drugs and Drug …, 2016).
# “Also recorded” adds a separate entry of the source.
# Assays:
# larval schistosomules [1] = experiment: Schistosomule mobility; assay type: cell-based, Schistosoma mansoni; details: for IC50: Schistosoma mansoni, 0.5 h, read-out: IC50 schistosomule
# How it was run: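 S. mansoni PR-1 cercariae mechanically transformed, tails removed on Percoll, kept in modified Basch medium without serotonin (37 °C, 5% CO2); about 200 per 0.5 mL well. Basal movement recorded first, then 5-HT (10 μM), then rising doses of test compound added at 20x. Incubated 30 min before a 1 min video. Mobility scored as body-length deviations >20% from the mean per minute.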
# Sm.5HTRL [2] = molecular target: T1, Sm.5HTRL (Schistosoma mansoni, UniProt A0A173FEI8); experiment: cAMP biosensor; assay type: cell-based; details: for IC50: read-out: IC50 Sm.5HTRL, inhibition of 5-HT (0.8 μM) evoked cAMP generation, HEK293 cells co-transfected with 22-F cAMP biosensor, IBMX 200 μM; for block of Sm.5HTRL dependent cAMP generation in vitro: Fig. 1
# T1 sequence (A0A173FEI8 1-547): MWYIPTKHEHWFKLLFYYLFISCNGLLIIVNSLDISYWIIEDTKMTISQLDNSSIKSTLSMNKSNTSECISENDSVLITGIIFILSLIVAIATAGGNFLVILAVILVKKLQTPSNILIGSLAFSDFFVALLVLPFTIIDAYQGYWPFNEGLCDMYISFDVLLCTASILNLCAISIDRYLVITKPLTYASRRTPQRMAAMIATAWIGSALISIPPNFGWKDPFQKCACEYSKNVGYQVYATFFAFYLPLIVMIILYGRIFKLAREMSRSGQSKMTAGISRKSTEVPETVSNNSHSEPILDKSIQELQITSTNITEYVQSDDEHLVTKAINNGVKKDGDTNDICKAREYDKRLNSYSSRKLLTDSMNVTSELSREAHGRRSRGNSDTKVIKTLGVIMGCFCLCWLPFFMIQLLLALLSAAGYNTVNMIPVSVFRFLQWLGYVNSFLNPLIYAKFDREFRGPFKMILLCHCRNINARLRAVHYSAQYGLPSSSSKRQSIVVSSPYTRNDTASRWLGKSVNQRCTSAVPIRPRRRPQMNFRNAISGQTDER
# adult S. mansoni = experiment: Adult schistosome mobility assay; assay type: cell-based, Schistosoma mansoni
# [3] = system: human 5-HT7 receptor (Hs.5HT7R); details: ref Farrell et al., 2016; cited from earlier work
# Sm.5HTRL [4] = molecular target: T1, Sm.5HTRL; details: chemical screening data; ref Chan et al., 2016b; cited from earlier work
# larval schistosomules [5] = details: ref Chan et al., 2014; cited from earlier work
smiles,measurement,setting,value
"COc1ccc2c(c1O)-c1c3c(cc4c1[C@H](C2)N(C)CC4)OCO3 [Bulbocapnine, (+)-Bulbocapnine]",IC50,larval schistosomules [1],76.1 ± 17.8 µM
same,IC50,Sm.5HTRL [2],15.2 ± 2.5 µM
"COc1cc2c(cc1O)C[C@H]1c3c(cc(O)c(OC)c3-2)CCN1C [Boldine, (+)boldine]",effect on 5-HT stimulated motility,"adult S. mansoni; female adult worms, increasing 5-HT",high doses of 5-HT were competent at restoring motility
same,IC50,larval schistosomules [1],2.5 ± 1.4 µM
same,block of Sm.5HTRL dependent cAMP generation in vitro,Sm.5HTRL [2],completely blocked
same,IC50,Sm.5HTRL [2],1.1 ± 0.1 µM
"NCCc1c[nH]c2ccc(O)cc12 [5-HT, 5-hydroxytryptamine, reference compound]",effect of 5-HT on adult worm movement,"adult S. mansoni; control worms, Fig. 4C&D","stimulated movement, most evident in female worms"
same,increase in schistosomule contractility,larval schistosomules [1]; 5-HT 10 μM versus basal movement in media lacking 5-HT,3–5 fold
"COc1cc2c3c(c1OC)-c1ccccc1C[C@H]3N(C)CC2 [Nuciferine, (−)nuciferine]",effect on basal motility,"adult S. mansoni; female adult worms, drug 10 μM, 2 h, p < 0.01 versus p < 0.05",more effective than the other ligands
same,effect on 5-HT stimulated motility,"adult S. mansoni; male adult worms, increasing 5-HT (≤1 mM)",no 5-HT stimulated motility even at the highest 5-HT doses; also recorded: nuciferine action not reversed by 5-HT
same,action at the human 5-HT7 receptor,[3],inverse agonist
same,inhibition of larval contractions / schistosomule motility,"larval schistosomules [1]; 5-HT 10 μM plus increasing doses of aporphine, Fig. 2",particularly effective at inhibiting larval contractions
same,IC50,larval schistosomules [1],0.62 ± 0.22 µM
same,block of Sm.5HTRL dependent cAMP generation in vitro,Sm.5HTRL [2],completely blocked
same,IC50,Sm.5HTRL [2],0.24 ± 0.04 µM
"CSc1ccc2c(c1)C(N1CCN(C)CC1)Cc1ccccc1S2 (centres unmarked) [methiothepin, reference compound]",effect on 5-HT stimulated schistosomule contractility,"larval schistosomules [1]; 5-HT 10 μM plus methiothepin 10 μM, Fig. 2A",reversed this effect
CC(C)C[C@H]1C(=O)N2CCC[C@H]2[C@]2(O)O[C@](NC(=O)[C@@H]3C=C4c5cccc6[nH]c(Br)c(c56)C[C@H]4N(C)C3)(C(C)C)C(=O)N12 [bromocriptine],inhibition at Sm.5HTRL,Sm.5HTRL [4],"potent, and long lasting inhibition"
"CN1CCc2cccc3c2[C@H]1Cc1ccc(O)c(O)c1-3 [Apomorphine, R-(−)-apomorphine, reference compound]",effect on schistosomule contractility,larval schistosomules [5],inhibits schistosomule contractility
same,IC50,larval schistosomules [1],24.2 ± 15.1 µM
same,IC50,Sm.5HTRL [2],15.2 ± 3.3 µM
